Shown are actives, neighbours in structure and some others; about 2% of the full set was active somewhere.
PKA-R2B activ: activates the human PKA-R2B holoenzyme complex. PKA-R2B holoenzyme dissociation, Cy5-IP20 fluorescence polarization; R2B truncated from residue 108, S112A mutant; 0% DMSO only, 100% 113 µM cGMP. P22694+P31323. activation, % at 11.4 µM. hit rate 0.079% among 340,000;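 active = activation above a cutoff set at the mean over all compounds plus 3 SD, cut at about 18% in these data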;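 note: higher means more holoenzyme dissociation and a rise in polarization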
PKA-R1A activ: activates the PKA-R1A holoenzyme complex; P00514+P68181; PKA-R1A dissociation, Cy5-IP20 fluorescence polarization; scaled: DMSO 0%, 113 µM cGMP 100%; activation, % at 11.4 µM; hit rate 0.083% among 340,000; AID 504707;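 active = percent activation above the mean of all tested compounds plus 3 SD, cut at about 19% in these data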;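 note: higher means more PKAc released from R1A so a rise in polarization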
dFosB activator: enhances mouse delta FosB homodimer DNA binding; hit rate 0.99% among 340,000; purified delta FosB, TAMRA-CDK5 oligo fluorescence polarization; percent of positive-control signal above neutral wells; P13346; activation, % at 25 µM;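 active = mean activation above about 17%, with every replicate also reaching it, limit read from the data, passing the limit was not always enough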
Target sequence (P13346 whole entry, looked up): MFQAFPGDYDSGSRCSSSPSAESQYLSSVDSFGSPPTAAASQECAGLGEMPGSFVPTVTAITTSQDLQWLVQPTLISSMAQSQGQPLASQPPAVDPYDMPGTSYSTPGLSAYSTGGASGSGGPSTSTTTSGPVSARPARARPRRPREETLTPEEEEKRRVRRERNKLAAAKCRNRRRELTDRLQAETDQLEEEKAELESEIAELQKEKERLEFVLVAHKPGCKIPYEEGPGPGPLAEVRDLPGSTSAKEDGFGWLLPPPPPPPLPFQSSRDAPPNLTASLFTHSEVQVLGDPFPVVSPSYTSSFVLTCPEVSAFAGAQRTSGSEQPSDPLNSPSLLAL
CAL PDZ FP-1: inhibitors of human CAL PDZ peptide binding; AID 504414; inhibition, % at 20 µM; Q9HD26; purified CAL PDZ, TMR-peptide fluorescence polarization, 1 h; hit rate 0.02% among 330,000;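 active = highest replicate inhibition of at least 40%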;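 note: plate controls were DMSO neutral control wells for no effect and unlabeled competitor peptide control wells for full effect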
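material = purified tagged CAL PDZ domain construct (CerCALP) | buffer or medium = sodium phosphate/NaCl buffer pH 7.4 with TCEP, IgG, Thesit | reagent = TMR-labelled reporter peptide T*-PRC34 bound in PDZ groove | incubation = 1 h room-temperature incubation prior to read | measured by = fluorescence polarization (mP) | evaluation = percent inhibition from loss of millipolarization | control set = unlabelled peptide and DMSO controls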
CAL PDZ FP-2: inhibitors of human CAL PDZ peptide binding. purified CAL PDZ, TMR-peptide fluorescence polarization, 1 h. inhibition, % at 24.9 µM. hit rate 0.92% among 300,000. AID 602252;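 active = mean inhibition of at least 30% with at least half of replicates also reaching 30%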;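 note: 0% = DMSO neutral control and 100% = excess unlabeled competitor peptide PRC23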
NTR1 ag: activates human neurotensin receptor 1. P30989. NTR1-U2OS beta-arrestin-GFP spot imaging, agonist mode. activation, % at 20 µM. hit rate 0.17% among 330,000;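 active = activation at or above 40% of the spot to cytoplasm intensity ratio, with at least 20 cells analyzed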;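 note: 0% = DMSO without peptide and 100% = 100 nM NTR1 peptide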
Starred values were filed as active, the others as inactive; ? = inconclusive; / = no result given; + = active, no number.

SMILES | PKA-R2B activ | PKA-R1A activ | dFosB activator | CAL PDZ FP-1 | CAL PDZ FP-2 | NTR1 ag
O=C(CNC(=O)c1ccc(-c2ccccc2)cc1)Nc1cccc(CO)c1 | 6 | 3 | -10 | 0 | -4 | 1
Nc1cc(Br)cc2c1[nH]c(=O)c1ccccc12 | 7 | -5 | / | / | / | /
COC(=O)c1ccc(NC(=O)CSC2=Nc3ccccc3C3CC=NN23)cc1 (centres undefined) | -4 | -6 | -15 | -2 | 3 | 6
CCOC(=O)C1(CCCc2ccccc2)CCN(C(=O)CCc2cnn(C)c2)CC1 | -3 | 1 | -5 | -2 | 0 | 0
COc1cc(NC(=O)c2cccs2)ccc1NC(=O)Cc1ccccc1 | -3 | -15 | -2 | -1 | 42* | 2
Cc1ccsc1CN1CCC(C(=O)NCc2ccccc2Cl)CC1 | -4 | -4 | 1 | -2 | 59* | 3
Cc1nn(Cc2ccc(Cl)c(Cl)c2)c(C)c1NC(=O)c1cc(-c2ccc3c(c2)OCO3)on1 | -4 | -2 | -11 | -2 | / | 3
COC(=O)c1cc(NS(=O)(=O)c2ccc(C(C)C)cc2)ccc1N1CCOCC1 | -11 | 7 | -15 | -1 | 1 | -1
O=C(Nc1ccc(-c2nc3cccnc3s2)cc1)c1ccco1 | -3 | -11 | -16 | -8 | -8 | 0
COC(=O)c1ccc(NC(=O)c2ccc(NC(=O)C3CCCO3)cc2)cc1 (centres undefined) | -4 | -7 | -7 | -1 | + | 1
COc1ccc(NC(=O)CN(C)CC(=O)Nc2ccc(Cl)c(S(=O)(=O)N(C)C)c2)cc1 | -3 | 0 | -5 | -1 | 40* | -1
COc1ccccc1NS(=O)(=O)c1cccc(NS(=O)(=O)c2cc(C(=O)O)ccc2OC)c1 | -10 | 6 | -3 | -1 | 8 | 0
Cc1sc2ncn(CC(=O)NC3CCCCC3)c(=O)c2c1C | -1 | -11 | -5 | 1 | 6 | 1
O=C(C=Cc1ccc2c(c1)OCO2)OCC=Cc1ccc2c(c1)OCO2 | 2 | -7 | -2 | 1 | 53* | /
CCOC(=O)c1cc(-c2ccccc2)sc1NC(=O)COC(=O)c1ccc(Cl)c(S(N)(=O)=O)c1 | -4 | 4 | -3 | 0 | -3 | 7
Cc1ccccc1NC(=O)COC(=O)CNC(=O)c1sc2ccccc2c1Cl | 7 | 7 | -12 | -1 | 2 | -2
CCCCC[C@H](O)/C=C/[C@H]1CCC(=O)[C@@H]1CCCCCCC(=O)N1CCCCC1CO (some centres undefined) | 0 | -1 | -14 | -1 | 3 | 24
CSc1cccc(NC(=O)CNC(=O)c2ccc3c(c2)OCO3)c1 | -8 | -1 | -2 | -1 | 61* | 0
Cn1c2c(c(=O)n3ncnc13)CCCC2 | 9 | 4 | -7 | 0 | 48* | -1
COC(=O)Cc1ccc(NC(=S)Nc2cccc(C)n2)cc1 | -1 | -10 | -19 | -2 | 53* | 0
O=S(=O)(NCC1CCN(c2ccc(S(=O)(=O)N3CCOCC3)cc2)CC1)c1ccc(F)cc1 | 2 | -8 | -2 | -3 | -4 | 2
CC(C)Sc1nnc(CNC(=O)C23CC4CC(CC(C4)C2)C3)n1C1CCCCC1 | -1 | 8 | -5 | -1 | 47* | 10
O=C(Cn1cc(COc2ccc3ccc(=O)oc3c2)nn1)c1ccc(O)cc1 | -2 | 5 | -14 | -1 | 30* | /
O=C1NC2(CCCCCC2)C(=O)N1Cc1ccccc1Br | 3 | 4 | -8 | 0 | 48* | -1
CCN1/C(=C/C(C)=C/c2sc3ccccc3[n+]2CC)Sc2ccccc21 | -3 | 2 | 507* | -14 | -126 | -2
SMILES | PKA-R2B activ | PKA-R1A activ | dFosB activator | CAL PDZ FP-1 | CAL PDZ FP-2 | NTR1 ag
COc1ccc([C@H]2C[C@@H](n3cc(-c4ccc(F)cc4)nn3)[C@H](O)CN2C(=O)C2CCCCC2)cc1 | 0 | 2 | / | / | / | /
Nc1c2c(nc3ccccc13)CSCC2 | -5 | 4 | -6 | -1 | 50* | 0
COc1ccccc1CCNC(=O)C1CCN(c2nnc(C)c3c(C)n(-c4ccc(C)cc4)nc23)CC1 | 8 | 4 | 1 | -2 | -1 | 21
O=C(c1ccc(S(=O)(=O)N2CCCC2)cc1)N1CCCCCC1 | -2 | -3 | -5 | -1 | 67* | 0
O=C(CS(=O)(=O)Cc1ccccc1)Nc1nc2ccccc2s1 | 2 | -16 | -1 | -2 | 6 | -2
COc1ccc(NC(=O)Cc2csc(NC(=O)Nc3ccccc3OC)n2)cc1 | -14 | -11 | / | / | / | /
Cc1cccc(C)c1NC(=O)Cn1nnnc1N | -2 | -11 | -2 | 8 | 66* | 1
CCC1CCCCN1C(=O)COc1ccc(S(=O)(=O)N2CCOCC2)cc1Cl (centres undefined) | 14 | 11 | -4 | 0 | / | 0
O=S(=O)(c1ccccc1)N1CCN(c2nnnn2-c2ccccc2)CC1 | -3 | 3 | ? | 0 | -2 | -2
COc1ccc(-c2noc(CNS(=O)(=O)c3ccc(NC(C)=O)cc3)n2)cc1 | -4 | 0 | -6 | 0 | 4 | 0
CC1(C)C(=S)N(Cc2ccccc2)c2ccccc21 | -9 | -4 | 0 | 0 | 44* | 0
Cc1ccc(NC(=O)NNC(=O)c2cc3ccccc3cc2O)cc1 | 2 | 1 | 93* | -1 | / | 1
O=C(Nc1ccc(Cl)c([N+](=O)[O-])c1)c1ccc2c(c1)OCCO2 | -7 | 3 | 13 | 17 | 30* | 1
O=C(Nc1ccc(N2CCCC2)cc1)C(c1ccccc1)c1ccccc1 | 1 | 2 | 77* | -2 | -4 | 2
CN(c1ccccc1)S(=O)(=O)c1ccc(Cl)c(C(=O)Nc2nc3ccccc3[nH]2)c1 | -14 | 0 | 1 | -4 | 1 | -1
CO/N=C/NC(=O)NOCc1ncc(C(F)(F)F)cc1Cl | -2 | 0 | -11 | -1 | -1 | 0
COc1cccc(C(=O)NC(=S)Nc2ccccc2N2CCCC2)c1 | 1 | 0 | -10 | -3 | -3 | 6
CN(Cc1ccccc1Br)C(=O)CN1C(=O)NC2(CCCCCC2)C1=O | -8 | 6 | -10 | 0 | 39* | -1
Cc1cccc(NC(=O)c2ccc(S(=O)(=O)N3CC(C)OC(C)C3)cc2)n1 (centres undefined) | -7 | -3 | 4 | -3 | -3 | 2
Clc1ccc(C(Cn2ccnc2)OCc2c(Cl)cccc2Cl)c(Cl)c1 (centres undefined) | -9 | -15 | -6 | -1 | 0 | 12
CCN(CC(=O)Nc1c(F)cccc1F)C(=O)Cc1c[nH]c2ccccc12 | -9 | -6 | -1 | 0 | 6 | 2
CCCC(=O)N1CCN(c2ccc(NC(=O)c3cc4ccccc4o3)cc2Cl)CC1 | -4 | -11 | -6 | -1 | -4 | 45*
